Laboratory results from ChEMBL document CHEMBL3091459, “Inhibitory effect of the gallotannin corilagin on dextran sulfate sodium-induced murine ulcerative colitis” (J Nat Prod, 2013).
Active and inactive are the calls of the source. No cut-off for these calls is given here.

Columns and labels:
Assay type in all cases: functional, organism-based
Mus musculus [1] = assay: Antiulcerative colitis activity in C57BL/6 mouse assessed as recovery of DSS-induced body weight loss at 7.5 to 30 mg/kg, ip qd administered on day 6 to 12 post DSS-challenge measured on day 9
Summary of the method: (§1)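 In male C57BL/6 mice given 2.0% (w/v) DSS in drinking water days 0–5, then dosed ip daily days 6–12 (n = 8), body weight was checked daily. Change was also taken as weight before induction minus weight just before sacrifice on day 13.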

Mus musculus [2] = assay: Antiapoptotic activity in C57BL/6 mouse assessed as reduction of DSS-induced cleaved caspase-9 level in colon at 7.5 to 30 mg/kg, ip qd administered on day 6 to 12 post DSS-challenge measured on day 13 by Western blotting analysis
Summary of the method: (§2)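 Male C57BL/6 mice (7–8 wk) given 2.0% (w/v) DSS in drinking water days 0–5. Colitic mice were selected on day 6 and dosed ip once daily, days 6–12, saline vehicle; n = 8/group. Day 13: colon homogenized in RIPA, 50 μg protein run on 10–12% SDS-PAGE. Blots probed for cleaved caspase-3/-9, detected by ECL, β-actin for loading, densitometry; n = 5.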

Mus musculus [3] = assay: Antiapoptotic activity in C57BL/6 mouse assessed as reduction of DSS-induced cleaved caspase-3 level in colon at 7.5 to 30 mg/kg, ip qd administered on day 6 to 12 post DSS-challenge measured on day 13 by Western blotting analysis; summary of the method: as §2
Mus musculus [4] = assay: Antiinflammatory activity in DSS-induced acute colitis C57BL/6 mouse model assessed as upregulation of IkappaB-alpha protein expression at 15 to 30 mg/kg, ip qd administered on day 6 to 12 post DSS-challenge measured on day 13 by Western blotting analysis
Summary of the method: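 Male C57BL/6 mice received 2.0% DSS water for 5 days, then daily ip dosing in saline on days 6–12. On day 13, colon tissue was homogenized in ice-cold RIPA (0.1 g/mL). 50 μg protein was blotted on nitrocellulose and probed for IκBα overnight at 4 °C. ECL detection, normalized to β-actin by densitometry; n = 5.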

Mus musculus [5] = assay: Antiinflammatory activity in DSS-treated C57BL/6 mouse assessed as effect on IL-10 production in colon at 7.5 to 30 mg/kg, ip qd administered on day 6 to 12 post DSS-challenge measured on day 13 by ELISA
Summary of the method: (§3)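 Colitis induced in male C57BL/6 mice with 2.0% (w/v) DSS drinking water for days 0–5, then ip once daily days 6–12 (saline vehicle); 8 mice/group. Day 13: colon homogenized in phosphate buffer with Tween-20, PMSF, benzethonium chloride, EDTA and aprotinin, spun 16000g 15 min at 4 °C. TNF-α, IL-1β, IL-6 and IL-10 measured by ELISA, normalized to Bradford protein, reported as pg/mg.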

Mus musculus [6] = assay: Antiinflammatory activity in ip dosed C57BL/6 mouse assessed as reduction of DSS-induced IL-6 production in colon administered qd on day 6 to 12 post DSS-challenge measured on day 13 by ELISA; summary of the method: as §3
Mus musculus [7] = assay: Antiinflammatory activity in ip dosed C57BL/6 mouse assessed as reduction of DSS-induced IL-1beta production in colon administered qd on day 6 to 12 post DSS-challenge measured on day 13 by ELISA; summary of the method: as §3
Mus musculus [8] = assay: Antiinflammatory activity in ip dosed C57BL/6 mouse assessed as reduction of DSS-induced TNF-alpha production in colon administered qd on day 6 to 12 post DSS-challenge measured on day 13 by ELISA; summary of the method: as §3
Mus musculus [9] = assay: In vivo inhibition of myeloperoxidase activity in colon homogenates of DSS-induced acute colitis C57BL/6 mouse model at 7.5 to 30 mg/kg, ip qd administered on day 6 to 12 post DSS-challenge measured on day 13
Summary of the method: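 Day 13 colons from DSS-colitic male C57BL/6 mice (2.0% DSS for 5 days; ip daily days 6–12; n = 8) were homogenized in 0.5% HTAB (1 mL/100 mg) and spun 19000g 15 min at 4 °C. Supernatant was mixed with 50 mmol pH 6.0 phosphate buffer containing 0.0005% o-dianisidine and 0.1% H2O2. Rate of OD460 change at 25 °C was read and expressed as units/g wet tissue.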

Mus musculus [10] = assay: Antiulcerative colitis activity in C57BL/6 mouse assessed as attenuation of DSS-induced lesions formation at 7.5 to 30 mg/kg, ip qd administered on day 6 to 12 post DSS-challenge measured on day 13 by hematoxylin/eosin staining-based assay
Summary of the method: (§4)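 DSS colitis (2.0% in drinking water, 5 days) in male C57BL/6 mice treated ip once daily days 6–12, n = 8. Day 13 colons opened, washed in ice-cold PBS, fixed overnight in 4% paraformaldehyde, paraffin-embedded. 5 μm sections stained with H&E and scored histologically, including inflammation severity.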

Mus musculus [11] = assay: Antiulcerative colitis activity in C57BL/6 mouse assessed as attenuation of DSS-induced crypt destruction at 7.5 to 30 mg/kg, ip qd administered on day 6 to 12 post DSS-challenge measured on day 13 by hematoxylin/eosin staining-based assay; summary of the method: as §4
Mus musculus [12] = assay: Antiulcerative colitis activity in C57BL/6 mouse assessed as inhibition of DSS-induced shortening of colon length at 30 mg/kg, ip qd administered on day 6 to 12 post DSS-challenge measured on day 13; design: dose 30 mg/kg
Summary of the method: (§5)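 Mice (male C57BL/6, 20–24 g) drank 2.0% DSS for 5 days. Animals with weight loss, diarrhea and bleeding on day 6 were randomized and given ip doses once daily to day 12, saline as vehicle; n = 8. Colon length was measured after sacrifice on day 13.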

Mus musculus [13] = assay: Antiulcerative colitis activity in ip dosed C57BL/6 mouse assessed as inhibition of DSS-induced shortening of colon length administered qd on day 6 to 12 post DSS-challenge measured on day 13; summary of the method: as §5
Mus musculus [14] = assay: Antiulcerative colitis activity in C57BL/6 mouse assessed as recovery of DSS-induced body weight loss at 7.5 to 30 mg/kg, ip qd administered on day 6 to 12 post DSS-challenge measured on day 8; summary of the method: as §1
Mus musculus [15] = assay: Antiulcerative colitis activity in DSS-induced acute colitis C57BL/6 mouse model assessed as decrease in disease activity index at 15 to 30 mg/kg, ip qd administered on day 6 to 12 post DSS-challenge measured on day 13
Mus musculus [16] = assay: Antiulcerative colitis activity in C57BL/6 mouse assessed as attenuation of DSS-induced inflammatory cell infiltration at 7.5 to 30 mg/kg, ip qd administered on day 6 to 12 post DSS-challenge measured on day 13 by hematoxylin/eosin staining-based assay; summary of the method: as §4

`O=C(O[C@@H]1O[C@@H]2COC(=O)c3cc(O)c(O)c(O)c3-c3c(cc(O)c(O)c3O)C(=O)O[C@H]([C@H]1O)[C@@H]2O)c1cc(O)c(O)c(O)c1` was tested, and the Activity (Mus musculus [1]) was “Active”, the Activity (Mus musculus [2]) was “Active” and the Activity (Mus musculus [3]) was “Active”. The Activity (Mus musculus [4]) was “Active”, the Activity (Mus musculus [5]) was “inactive” and the Activity (Mus musculus [6]) was “Dose-dependent effect”. For the same molecule, the Activity (Mus musculus [7]) was “Dose-dependent effect”, the Activity (Mus musculus [8]) was “Dose-dependent effect” and the inhibition (Mus musculus [9]) was “Active”. The Activity (Mus musculus [10]) was “Active”, the Activity (Mus musculus [11]) was “Active” and the inhibition (Mus musculus [12]) was “Active”. The inhibition (Mus musculus [13]) was “Dose-dependent effect”, the Activity (Mus musculus [14]) was “Active” and the Activity (Mus musculus [15]) was “Active”. The Activity (Mus musculus [16]) was “Active”.
